Measured values taken from ChEMBL document CHEMBL2434922, “Microwave assisted synthesis of dihydrobenzo[4,5]imidazo[1,2-a]pyrimidin-4-ones; synthesis, in vitro antimicrobial and anticancer activities of novel coumarin substituted dihydrobenzo[4,5]imidazo[1,2-a]pyrimidin-4-ones” (2013).
≈ marks a conversion by molar mass, not a printed value.

Columns and labels:
Assay type in all cases: functional
[1] = Cytotoxicity against mouse Daltons ascitic lymphoma cells assessed as dead cells at 100 ug/ml after 3 hrs by trypan blue exclusion assay relative to control
Procedure, shortened: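 DAL cells (0.2 mL, 10⁶ cells/mL) mixed with ice-cold PBS pH 7.4 and compound (100 µg/mL), held at 37 °C under 5% CO₂ for 3 h. Aliquot then stained with 0.4% trypan blue in normal saline for 5–15 min at room temperature. Live and dead cells counted in a Neubauer chamber; % dead = dead/(dead+live) × 100.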

Penicillium chrysogenum = assay: Antifungal activity against Penicillium chrysogenum assessed as growth inhibition after 48 to 72 hrs by broth microdilution method
Fusarium oxysporum = assay: Antifungal activity against Fusarium oxysporum assessed as growth inhibition after 48 to 72 hrs by broth microdilution method
Aspergillus flavus = assay: Antifungal activity against Aspergillus flavus assessed as growth inhibition after 48 to 72 hrs by broth microdilution method
Aspergillus fumigatus = assay: Antifungal activity against Aspergillus fumigatus assessed as growth inhibition after 48 to 72 hrs by broth microdilution method
Aspergillus niger = assay: Antifungal activity against Aspergillus niger assessed as growth inhibition after 48 to 72 hrs by broth microdilution method
Candida albicans = assay: Antifungal activity against Candida albicans assessed as growth inhibition after 48 to 72 hrs by broth microdilution method
Pseudomonas aeruginosa = assay: Antibacterial activity against Pseudomonas aeruginosa assessed as growth inhibition after 18 hrs by broth microdilution method
Klebsiella pneumoniae = assay: Antibacterial activity against Klebsiella pneumoniae assessed as growth inhibition after 18 hrs by broth microdilution method
Escherichia coli = assay: Antibacterial activity against Escherichia coli assessed as growth inhibition after 18 hrs by broth microdilution method
Streptococcus mutans = assay: Antibacterial activity against Streptococcus mutans assessed as growth inhibition after 18 hrs by broth microdilution method
Enterococcus faecalis = assay: Antibacterial activity against Enterococcus faecalis assessed as growth inhibition after 18 hrs by broth microdilution method
Staphylococcus aureus = assay: Antibacterial activity against Staphylococcus aureus assessed as growth inhibition after 18 hrs by broth microdilution method

| SMILES | mortality at 100 µg/mL [1] [%] | MIC (Penicillium chrysogenum) [µg/mL] | MIC (Fusarium oxysporum) [µg/mL] | MIC (Aspergillus flavus) [µg/mL] | MIC (Aspergillus fumigatus) [µg/mL] | MIC (Aspergillus niger) [µg/mL] | MIC (Candida albicans) [µg/mL] | MIC (Pseudomonas aeruginosa) [µg/mL] | MIC (Klebsiella pneumoniae) [µg/mL] | MIC (Escherichia coli) [µg/mL] | MIC (Streptococcus mutans) [µg/mL] | MIC (Enterococcus faecalis) [µg/mL] | MIC (Staphylococcus aureus) [µg/mL] |
| --- | --- | --- | --- | --- | --- | --- | --- | --- | --- | --- | --- | --- | --- |
| O=c1cc(-c2cccc(Cl)c2)nc2[nH]c3ccccc3n12 | 71 | 0.4 (≈ 1.35 µM) | 0.2 (≈ 0.676 µM) | 0.2 (≈ 0.676 µM) | 0.2 (≈ 0.676 µM) | 25 (≈ 84.5 µM) | 1.6 (≈ 5.41 µM) | 100 (≈ 338 µM) | 100 (≈ 338 µM) | 100 (≈ 338 µM) | 25 (≈ 84.5 µM) | 0.2 (≈ 0.676 µM) | 100 (≈ 338 µM) |
| CC(C)c1cc(=O)n2c3ccccc3n(Cc3cc(=O)oc4ccc(F)cc34)c2n1 | 81 | 0.4 (≈ 0.992 µM) | 0.2 (≈ 0.496 µM) | 1.6 (≈ 3.97 µM) | 0.8 (≈ 1.98 µM) | 1.6 (≈ 3.97 µM) | 25 (≈ 62 µM) | 100 (≈ 248 µM) | 100 (≈ 248 µM) | 100 (≈ 248 µM) | 0.8 (≈ 1.98 µM) | 0.4 (≈ 0.992 µM) | 100 (≈ 248 µM) |
| Cc1ccc2oc(=O)cc(Cn3c4ccccc4n4c(=O)cc(C(F)(F)F)nc34)c2c1 | 69 | 0.2 (≈ 0.47 µM) | 0.2 (≈ 0.47 µM) | 12.5 (≈ 29.4 µM) | 25 (≈ 58.8 µM) | 12.5 (≈ 29.4 µM) | 50 (≈ 118 µM) | > 100 | 100 (≈ 235 µM) | 100 (≈ 235 µM) | 12.5 (≈ 29.4 µM) | 0.4 (≈ 0.94 µM) | 100 (≈ 235 µM) |
| Oc1cc(-c2ccccc2)nc2nc3ccccc3n12 | 58 | 0.2 (≈ 0.765 µM) | 0.2 (≈ 0.765 µM) | 0.8 (≈ 3.06 µM) | 0.8 (≈ 3.06 µM) | 6.25 (≈ 23.9 µM) | 1.6 (≈ 6.12 µM) | 100 (≈ 383 µM) | 100 (≈ 383 µM) | 100 (≈ 383 µM) | 100 (≈ 383 µM) | 0.2 (≈ 0.765 µM) | 100 (≈ 383 µM) |
| CC(C)c1cc(=O)n2c3ccccc3n(Cc3cc(=O)oc4ccc(Br)cc34)c2n1 | 47 | 0.2 (≈ 0.431 µM) | 0.2 (≈ 0.431 µM) | 0.8 (≈ 1.72 µM) | 0.8 (≈ 1.72 µM) | 25 (≈ 53.8 µM) | 50 (≈ 108 µM) | > 100 | > 100 | 100 (≈ 215 µM) | > 100 | 0.8 (≈ 1.72 µM) | > 100 |
| O=c1cc(-c2cccc(F)c2)nc2[nH]c3ccccc3n12 | 54 | 0.2 (≈ 0.716 µM) | 0.4 (≈ 1.43 µM) | 0.8 (≈ 2.86 µM) | 0.8 (≈ 2.86 µM) | 12.5 (≈ 44.8 µM) | 1.6 (≈ 5.73 µM) | 25 (≈ 89.5 µM) | 100 (≈ 358 µM) | 100 (≈ 358 µM) | 12.5 (≈ 44.8 µM) | 0.2 (≈ 0.716 µM) | 100 (≈ 358 µM) |
| O=c1cc(Cn2c3ccccc3n3c(=O)cc(C(F)(F)F)nc23)c2cc(F)ccc2o1 | 79 | 0.2 (≈ 0.466 µM) | 0.2 (≈ 0.466 µM) | 1.6 (≈ 3.73 µM) | 1.6 (≈ 3.73 µM) | 25 (≈ 58.2 µM) | 50 (≈ 116 µM) | 100 (≈ 233 µM) | 100 (≈ 233 µM) | 100 (≈ 233 µM) | 12.5 (≈ 29.1 µM) | 0.8 (≈ 1.86 µM) | 100 (≈ 233 µM) |
| O=c1cc(-c2ccc(C(F)(F)F)cc2)nc2[nH]c3ccccc3n12 | 79 | 0.2 (≈ 0.607 µM) | 0.2 (≈ 0.607 µM) | 1.6 (≈ 4.86 µM) | 1.6 (≈ 4.86 µM) | 100 (≈ 304 µM) | 6.25 (≈ 19 µM) | > 100 | > 100 | > 100 | > 100 | 0.2 (≈ 0.607 µM) | > 100 |
| OC(Cn1cncn1)(Cn1cncn1)c1ccc(F)cc1F [FLUCONAZOLE] | – | 8 (≈ 26.1 µM) | 8 (≈ 26.1 µM) | 8 (≈ 26.1 µM) | 8 (≈ 26.1 µM) | 8 (≈ 26.1 µM) | 16 (≈ 52.2 µM) | – | – | – | – | – | – |
| O=c1cc(-c2ccc(F)cc2)nc2[nH]c3ccccc3n12 | 83 | 0.4 (≈ 1.43 µM) | 0.4 (≈ 1.43 µM) | 0.2 (≈ 0.716 µM) | 0.2 (≈ 0.716 µM) | 1.6 (≈ 5.73 µM) | 1.6 (≈ 5.73 µM) | 100 (≈ 358 µM) | 100 (≈ 358 µM) | 100 (≈ 358 µM) | 12.5 (≈ 44.8 µM) | 0.2 (≈ 0.716 µM) | 100 (≈ 358 µM) |
